Data taken from ChEMBL document CHEMBL1156352, “New antiviral cassane furanoditerpenes from Caesalpinia minax” (J Nat Prod, 2001).
≈ marks a conversion by molar mass, not a printed value.

How the values were obtained:
Human respirovirus 3 = assay: Antiviral activity against Parainfluenza virus type 3 infected in human Hep2 cells assessed as inhibition of virus-induced cytopathogenic effect; assay type: functional, organism-based; settings: Human respirovirus 3, HEp-2
Method in brief: (§1)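 Run in 96-well plates on Hep-2 cell monolayers, with ribavirin as positive control and an untreated infection control. Para3 virus suspension was added and CPE was scored under an inverted microscope. IC50 was the concentration that reduced CPE by 50% relative to virus control. TC50 was the concentration giving 50% cytotoxic effect.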

[1] = Therapeutic index, ratio of TC50 for human Hep2 cells to IC50 for Parainfluenza virus type 3; assay type: cell-based, HEp-2; settings: read-out: TI; method in brief: as §1
[2] = Cytotoxicity against human Hep2 cells; assay type: cell-based, HEp-2; settings: read-out: LC50 (the source's name)

C=C1c2ccoc2C[C@H]2[C@H]1[C@@H](OC(C)=O)[C@H](OC(C)=O)[C@@]1(O)C(C)(C)CC[C@H](OC(C)=O)[C@]21C [CAESALAMIN C]
IC50 (Human respirovirus 3): 8.2 µg/mL (≈ 17.3 µM) | selectivity ratio [1]: 23.9 | CC50 [2]: 196 µg/mL (≈ 414 µM)

CC(=O)O[C@@H]1[C@@H]2[C@H](Cc3occc3[C@]2(C)O)[C@@]2(C)[C@@H](OC(C)=O)CCC(C)(C)[C@]2(O)[C@H]1OC(C)=O [CAESALMIN D]
IC50 (Human respirovirus 3): 9.6 µg/mL (≈ 19.5 µM) | selectivity ratio [1]: 19.1 | CC50 [2]: 182 µg/mL (≈ 370 µM)

CC(=O)O[C@@H]1[C@@H]2[C@H](Cc3occc3[C@@]2(C)O)[C@@]2(C)[C@@H](OC(C)=O)CCC(C)(C)[C@]2(O)[C@H]1OC(C)=O [CAESALMIN E]
IC50 (Human respirovirus 3): 10.3 µg/mL (≈ 20.9 µM) | selectivity ratio [1]: 16 | CC50 [2]: 165 µg/mL (≈ 335 µM)

CO[C@]1(C)c2ccoc2C[C@H]2C1[C@@H](OC(C)=O)[C@H](OC(C)=O)[C@@]1(O)C(C)(C)CC[C@H](OC(C)=O)[C@]21C (stereo partly drawn) [CAESALMIN F]
IC50 (Human respirovirus 3): 7.8 µg/mL (≈ 15.4 µM) | selectivity ratio [1]: 17.5 | CC50 [2]: 136 µg/mL (≈ 269 µM)

CC1(C)CC[C@H](O)[C@]2(C)[C@H]3Cc4occc4[C@H]4C(=O)O[C@@H](C[C@@]12O)[C@@H]43 [CAESALMIN G]
IC50 (Human respirovirus 3): 14.8 µg/mL (≈ 42.7 µM) | selectivity ratio [1]: 3 | CC50 [2]: 44.7 µg/mL (≈ 129 µM)

CC[C@H](/C=C/[C@@H](C)[C@H]1CC[C@H]2[C@@H]3CC=C4C[C@@H](O)CC[C@]4(C)[C@H]3CC[C@]12C)C(C)C [STIGMASTEROL]
IC50 (Human respirovirus 3): 37.5 µg/mL (≈ 90.9 µM) | selectivity ratio [1]: 3.6 | CC50 [2]: 137 µg/mL (≈ 331 µM)
